Data from ChEMBL document CHEMBL3580590, “A Developability-Focused Optimization Approach Allows Identification of in Vivo Fast-Acting Antimalarials: N-[3-[(Benzimidazol-2-yl)amino]propyl]amides” (J Med Chem, 2015).
Values after ≈ are worked out from the molar mass of the structure shown. Active and inactive are the calls of the source. No cut-off for these calls is given here.

Tests used:
Plasmodium falciparum [1] = experiment: Antimalarial activity against Plasmodium falciparum 3D7A infected in red blood cells assessed as inhibition of parasite growth after 24 hrs by [3H]hypoxanthine incorporation assay; type: functional, organism-based
Summary of the method: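 P. falciparum 3D7 parasitized RBC (0.5% parasitemia, 2% hematocrit) in RPMI-1640 with 5% albumax and 5 μM hypoxanthine. 3H-hypoxanthine was then added for a further 24 h. Cells were harvested onto glass-fiber filters and incorporation was read by scintillation; IC50 was derived.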

[2] = Cytotoxicity against human HepG2 cells by ATP bioluminescene method; type: cell-based; settings: read-out: TC50 (the source's name)
[3] = Kinetic solubility of the compound in DMSO/phosphate buffered saline at pH 7.4 by chemiluminescent nitrogen detection method; type: physicochemical; settings: read-out: Kinetic_solubility
Summary of the method: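 Kinetic solubility from DMSO stock solution in phosphate-buffered saline, pH 7.4, quantified by chemiluminescent nitrogen detection.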

Plasmodium falciparum [4] = experiment: Antimalarial activity against chloroquine and pyrimethamine-resistant Plasmodium falciparum W2 assessed as inhibition of parasite growth; type: functional, organism-based
Summary of the method: (§1)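 Growth inhibition by [3H]-hypoxanthine incorporation, which tracks parasite growth. Parasitised RBC culture (0.5% parasitemia, 2% haematocrit) in RPMI-1640 with 5% Albumax and 5 μM hypoxanthine, exposed to serial drug dilutions. Cells harvested onto glass-fibre filters, radioactivity counted, IC50 derived.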

Plasmodium falciparum [5] = experiment: Antimalarial activity against chloroquine and pyrimethamine-resistant Plasmodium falciparum V1/S assessed as inhibition of parasite growth; type: functional, organism-based; summary of the method: as §1
[6] = target: Voltage-gated inwardly rectifying potassium channel KCNH2 (Homo sapiens, UniProt Q12809); experiment: Inhibition of human ERG by IonWorks electrophysiology
Chain of Voltage-gated inwardly rectifying potassium channel KCNH2 (Q12809 whole entry): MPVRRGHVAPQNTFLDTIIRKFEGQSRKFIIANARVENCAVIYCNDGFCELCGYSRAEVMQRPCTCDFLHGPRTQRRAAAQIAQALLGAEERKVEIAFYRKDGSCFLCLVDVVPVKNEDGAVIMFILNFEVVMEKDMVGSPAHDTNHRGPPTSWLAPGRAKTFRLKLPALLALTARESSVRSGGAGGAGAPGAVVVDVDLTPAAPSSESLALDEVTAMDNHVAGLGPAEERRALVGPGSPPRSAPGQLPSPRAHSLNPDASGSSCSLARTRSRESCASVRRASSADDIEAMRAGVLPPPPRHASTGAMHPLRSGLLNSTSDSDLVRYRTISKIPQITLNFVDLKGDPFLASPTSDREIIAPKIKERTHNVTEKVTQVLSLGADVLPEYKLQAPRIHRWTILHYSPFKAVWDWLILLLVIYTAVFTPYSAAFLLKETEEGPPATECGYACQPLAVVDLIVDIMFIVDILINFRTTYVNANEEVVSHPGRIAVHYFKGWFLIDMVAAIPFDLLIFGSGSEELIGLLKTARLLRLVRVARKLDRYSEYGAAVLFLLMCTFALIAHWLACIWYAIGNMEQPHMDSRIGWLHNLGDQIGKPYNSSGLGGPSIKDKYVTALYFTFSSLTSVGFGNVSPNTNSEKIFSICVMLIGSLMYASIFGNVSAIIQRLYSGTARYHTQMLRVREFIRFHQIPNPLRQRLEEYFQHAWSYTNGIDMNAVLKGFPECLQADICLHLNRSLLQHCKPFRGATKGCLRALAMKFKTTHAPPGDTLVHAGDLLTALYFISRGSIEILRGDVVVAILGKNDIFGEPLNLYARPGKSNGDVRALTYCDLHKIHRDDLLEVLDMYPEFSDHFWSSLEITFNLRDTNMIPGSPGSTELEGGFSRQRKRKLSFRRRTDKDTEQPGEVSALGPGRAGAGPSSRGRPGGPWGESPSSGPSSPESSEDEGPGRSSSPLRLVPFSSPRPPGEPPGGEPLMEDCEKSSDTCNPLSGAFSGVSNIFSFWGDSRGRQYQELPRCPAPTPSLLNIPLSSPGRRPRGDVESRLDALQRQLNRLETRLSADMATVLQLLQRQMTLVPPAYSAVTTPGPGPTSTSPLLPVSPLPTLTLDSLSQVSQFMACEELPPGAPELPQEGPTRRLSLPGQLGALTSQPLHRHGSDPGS

[7] = Selectivity index, ratio of TC50 for human HepG2 cells to IC50 for Plasmodium falciparum 3D7A; type: toxicity, cell-based; settings: read-out: Selectivity Index
Plasmodium falciparum [8] = experiment: Antimalarial activity against erythrocytic stage of Plasmodium falciparum 3D70087/N9 infected in NSG mouse engrafted with human erythrocytes assessed as parasite killing at 100 mg/kg, po qd for 4 days starting from day 3 to day 6 after parasite infection measured 48 hrs after initiation of drug treatment by Giemsa-staining based microscopy; type: functional, organism-based
[9] = Oral bioavailability in CD1 mouse at 10 mg/kg administered via gavage by LC-MS/MS analysis; type: ADME, organism-based; settings: in vivo
Summary of the method: (§2)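 Mice were dosed IV at 1 mg/kg (0.1 mg/mL in 20% encapsine, 5% DMSO in saline) or PO at 10 mg/kg (1 mg/mL suspension in 1% methylcellulose), 10 mL/kg each. After IV dosing, blood was sampled from 5 min to 24 h. Blood was mixed 1:1 with 0.1% saponine and frozen at −80 °C. Samples were acetonitrile-extracted and analyzed by positive-ESI LC-MS/MS.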

[10] = Clearance in CD1 mouse at 1 mg/kg, iv by LC-MS/MS analysis; type: ADME, organism-based; settings: in vivo; summary of the method: as §2
[11] = Solubility of the compound in fasted state simulated intestinal fluid; type: ADME
Plasmodium falciparum [12] = settings: 3D70087/N9, 100 mg/kg

O=C(c1cc(Cl)cc(Cl)c1)N1CCN(c2nc3ccccc3[nH]2)CC1
IC50 (Plasmodium falciparum [1]): 2520 nM

O=C(NCCCNc1nc2ccccc2[nH]1)c1cc(Cl)c(O)c(Cl)c1
IC50 (Plasmodium falciparum [1]): > 5000 nM

O=C(NCCCNc1nc2ccccc2[nH]1)C1CCC(CO)CC1 (stereo unspecified)
IC50 (Plasmodium falciparum [1]): > 5000 nM

N#Cc1ccc2[nH]c(NCCCNC(=O)c3cc(Cl)cc(Cl)c3)nc2c1
IC50 (Plasmodium falciparum [1]): 1470 nM

CN(C)Cc1ccc(C(=O)NCCCNc2nc3ccccc3[nH]2)cc1
IC50 (Plasmodium falciparum [1]): 2260 nM

CN(C)C(=O)c1cccc(C(=O)NCCCNc2nc3ccccc3[nH]2)c1
IC50 (Plasmodium falciparum [1]): > 5000 nM

O=C(NCCCNc1nc2ccccc2[nH]1)c1cccc(C(F)(F)F)c1
IC50 (Plasmodium falciparum [1]): 140 nM

O=C(NCCCNc1nc2ccccc2[nH]1)c1ccc2c(c1)CCO2
IC50 (Plasmodium falciparum [1]): 3260 nM

O=C(NCC1(CNc2nc3ccccc3[nH]2)CC1)c1cc(Cl)cc(Cl)c1
IC50 (Plasmodium falciparum [1]): 1030 nM

N#Cc1ccc(C(=O)NCCCNc2nc3ccccc3[nH]2)cc1F
IC50 (Plasmodium falciparum [1]): 1370 nM

O=C(NCCCNc1nc2ccccc2[nH]1)c1ccccc1
IC50 (Plasmodium falciparum [1]): 3170 nM

O=C(NCCCNc1nc2ccccc2[nH]1)c1ccc(Cl)cc1Cl
IC50 (Plasmodium falciparum [1]): 4030 nM

O=C(NCCCNc1nc2ccccc2[nH]1)c1cccc(O)c1
IC50 (Plasmodium falciparum [1]): > 5000 nM

COC(=O)c1ccc2[nH]c(NCCCNC(=O)c3cc(Cl)cc(Cl)c3)nc2c1
IC50 (Plasmodium falciparum [1]): 150 nM | CC50 [2]: 25700 nM | solubility kinetic [3]: 29 µM (≈ 12.2 µg/mL)

CN(CCCNc1nc2ccccc2[nH]1)C(=O)c1cc(Cl)cc(Cl)c1
IC50 (Plasmodium falciparum [1]): > 5000 nM

CN1CCN(Cc2ccc(C(=O)NCCCNc3nc4ccccc4[nH]3)cc2)CC1
IC50 (Plasmodium falciparum [1]): > 5000 nM

O=C(NCCCNc1nc2ccncc2[nH]1)c1cc(Cl)cc(Cl)c1
IC50 (Plasmodium falciparum [1]): 1060 nM

O=C(NCCCCc1nc2ccccc2[nH]1)c1cc(Cl)cc(Cl)c1
IC50 (Plasmodium falciparum [1]): > 5000 nM

CCc1nc(N)nc(N)c1-c1ccc(Cl)cc1 [PYRIMETHAMINE]
IC50 (Plasmodium falciparum [1]): 68 nM | IC50 (Plasmodium falciparum [4]): > 20000 nM | IC50 (Plasmodium falciparum [5]): > 20000 nM

O=C(NCCCNc1nc2c(F)cccc2[nH]1)c1cc(Cl)cc(Cl)c1
IC50 (Plasmodium falciparum [1]): 300 nM

O=C(NCCCNc1nc2ccccc2[nH]1)c1cccnc1
IC50 (Plasmodium falciparum [1]): > 5000 nM

O=C(Cc1cccc(Cl)c1)NCCCNc1nc2ccccc2[nH]1
IC50 (Plasmodium falciparum [1]): 660 nM

COc1cc(OC)cc(C(=O)NCCCNc2nc3ccccc3[nH]2)c1
IC50 (Plasmodium falciparum [1]): 330 nM

CC(C)(C)OC(=O)N1CCC(C(=O)NCCCNc2nc3ccccc3[nH]2)CC1
IC50 (Plasmodium falciparum [1]): 900 nM | IC50 [6]: > 50100 nM | CC50 [2]: > 100000 nM | solubility kinetic [3]: 393 µM (≈ 158 µg/mL) | selectivity ratio [7]: > 111

O=C(Nc1cccc(-c2nc3ccccc3[nH]2)c1)c1cc(Cl)cc(Cl)c1
IC50 (Plasmodium falciparum [1]): 1520 nM | IC50 [6]: > 14800 nM | CC50 [2]: 26300 nM | solubility kinetic [3]: 64 µM (≈ 24.5 µg/mL) | selectivity ratio [7]: 17.3

Cc1ccc(C(=O)NCCCNc2nc3ccccc3[nH]2)s1
IC50 (Plasmodium falciparum [1]): 1830 nM

O=C(NCCCNc1nc2ccccc2[nH]1)c1cccc(CN2CCCC2)c1
IC50 (Plasmodium falciparum [1]): > 5000 nM

O=C(NCCCNc1nc2ccccc2[nH]1)c1cc(F)cc(F)c1
IC50 (Plasmodium falciparum [1]): 320 nM

Cc1cccc(C(=O)NCCCNc2nc3ccccc3[nH]2)c1
IC50 (Plasmodium falciparum [1]): 970 nM

O=C(NC1(c2nc3ccccc3[nH]2)CC1)c1cc(Cl)cc(Cl)c1
IC50 (Plasmodium falciparum [1]): > 5000 nM

O=C(NCCCNc1nc2ccccc2[nH]1)c1ccccn1
IC50 (Plasmodium falciparum [1]): > 5000 nM

O=C(O)c1ccc2[nH]c(NCCCNC(=O)c3cc(Cl)cc(Cl)c3)nc2c1
IC50 (Plasmodium falciparum [1]): > 5000 nM

Cn1cccc1C(=O)NCCCNc1nc2ccccc2[nH]1
IC50 (Plasmodium falciparum [1]): > 5000 nM

O=C(NCCCNc1nc2ccccc2[nH]1)c1cc(Cl)ccc1Cl
IC50 (Plasmodium falciparum [1]): 1210 nM

COc1cccc(C(=O)NCCCNc2nc3ccccc3[nH]2)c1
IC50 (Plasmodium falciparum [1]): 930 nM

O=C(NCCNc1nc2ccccc2[nH]1)c1cc(Cl)cc(Cl)c1
IC50 (Plasmodium falciparum [1]): 1830 nM

O=C(NCCCNc1nc2ccccc2[nH]1)c1cccc(OC(F)(F)F)c1
IC50 (Plasmodium falciparum [1]): 370 nM

O=C(NCCCNc1nc2ccccc2[nH]1)C1CCNCC1
IC50 (Plasmodium falciparum [1]): > 5000 nM

O=C(NCCCNc1nc2ccccc2[nH]1)c1ccc(Cl)c(Cl)c1
IC50 (Plasmodium falciparum [1]): 170 nM

CN(CCCNC(=O)c1cc(Cl)cc(Cl)c1)c1nc2ccccc2[nH]1
IC50 (Plasmodium falciparum [1]): 1800 nM

O=C(NC1CCN(c2nc3ccccc3[nH]2)C1)c1cc(Cl)cc(Cl)c1 (stereo unspecified)
IC50 (Plasmodium falciparum [1]): > 5000 nM

O=C(NCCCNc1nc2ccccc2[nH]1)c1c(Cl)cccc1Cl
IC50 (Plasmodium falciparum [1]): > 5000 nM

O=C(NCCCNc1nc2ccccc2[nH]1)c1ccc(Cl)cc1
IC50 (Plasmodium falciparum [1]): 1080 nM

CS(=O)(=O)Nc1cccc(C(=O)NCCCNc2nc3ccccc3[nH]2)c1
IC50 (Plasmodium falciparum [1]): > 5000 nM

O=C(NCCCNc1nc2cccnc2[nH]1)c1cc(Cl)cc(Cl)c1
IC50 (Plasmodium falciparum [1]): 2540 nM

O=C(NCCCNc1nc2ccccc2[nH]1)c1cc(Cl)cc(Cl)c1
IC50 (Plasmodium falciparum [1]): 94 nM | IC50 (Plasmodium falciparum [4]): 410 nM | IC50 (Plasmodium falciparum [5]): 1030 nM | CC50 [2]: 36300 nM | solubility kinetic [3]: 239 µM (≈ 86.8 µg/mL) | Activity (Plasmodium falciparum [8]): Active | bioavailability [9]: 81% | clearance [10]: 39.7 mL/min/kg | solubility [11]: > 100 µg/mL | inhibition (Plasmodium falciparum [12]): Active

O=C(NCCCNc1nc2ccccc2[nH]1)c1cccc(Cl)c1
IC50 (Plasmodium falciparum [1]): 300 nM

O=C(NCCCNc1nc2ccccc2[nH]1)c1ccc2c(c1)OCCO2
IC50 (Plasmodium falciparum [1]): 1650 nM

O=C(NCCCNc1nc2ccccc2[nH]1)C1CCCCC1
IC50 (Plasmodium falciparum [1]): 1800 nM

Cc1ccc(C(=O)NCCCNc2nc3ccccc3[nH]2)o1
IC50 (Plasmodium falciparum [1]): 2260 nM

O=C(NCCCNc1nc2ccccc2[nH]1)c1ccnc(C(F)(F)F)c1
IC50 (Plasmodium falciparum [1]): 250 nM | CC50 [2]: > 100000 nM | solubility kinetic [3]: 349 µM (≈ 127 µg/mL)

O=C(NCCCNc1nc2ccccc2[nH]1)c1ccccc1Cl
IC50 (Plasmodium falciparum [1]): 1050 nM

N#Cc1cccc(C(=O)NCCCNc2nc3ccccc3[nH]2)c1
IC50 (Plasmodium falciparum [1]): 380 nM

O=C(NCCCNc1nc2ccccc2[nH]1)c1ccc(CN2CCCC2)cc1
IC50 (Plasmodium falciparum [1]): 2300 nM | CC50 [2]: > 100000 nM | solubility kinetic [3]: 322 µM (≈ 122 µg/mL)

Cn1c(NCCCNC(=O)c2cc(Cl)cc(Cl)c2)nc2ccccc21
IC50 (Plasmodium falciparum [1]): > 5000 nM

O=C(NCCCNc1nc2ccccc2[nH]1)c1cccc(CO)c1
IC50 (Plasmodium falciparum [1]): > 5000 nM

O=C(NCCCNc1nc2ccccc2[nH]1)c1ccncc1
IC50 (Plasmodium falciparum [1]): > 5000 nM

O=C(NCCCNc1nc2ccccc2[nH]1)c1cncc(Cl)c1
IC50 (Plasmodium falciparum [1]): 460 nM

COC(=O)c1cccc(C(=O)NCCCNc2nc3ccccc3[nH]2)c1
IC50 (Plasmodium falciparum [1]): 630 nM

CC(CNC(=O)c1cc(Cl)cc(Cl)c1)CNc1nc2ccccc2[nH]1 (stereo unspecified)
IC50 (Plasmodium falciparum [1]): 520 nM

O=C(NCCCNc1nc2ccccc2[nH]1)c1cccc(Cl)c1Cl
IC50 (Plasmodium falciparum [1]): 3420 nM

O=C(NCCCNc1nc2cc(F)ccc2[nH]1)c1cc(Cl)cc(Cl)c1
IC50 (Plasmodium falciparum [1]): 120 nM

O=C(O)c1cccc(C(=O)NCCCNc2nc3ccccc3[nH]2)c1
IC50 (Plasmodium falciparum [1]): > 5000 nM

O=C(NCCCNc1nc2ccccc2[nH]1)C1CCC(O)CC1 (stereo unspecified)
IC50 (Plasmodium falciparum [1]): > 5000 nM

O=C(NCC(O)CNc1nc2ccccc2[nH]1)c1cc(Cl)cc(Cl)c1 (stereo unspecified)
IC50 (Plasmodium falciparum [1]): 1380 nM

COc1c(Cl)cc(C(=O)NCCCNc2nc3ccccc3[nH]2)cc1Cl
IC50 (Plasmodium falciparum [1]): 100 nM

O=C(NCCCNc1nc2ccccc2[nH]1)C1CCOCC1
IC50 (Plasmodium falciparum [1]): 2640 nM

O=C(NCCCNc1nc2ccccc2[nH]1)c1ccc2c(c1)OCO2
IC50 (Plasmodium falciparum [1]): 3360 nM

O=C(NCCCCNc1nc2ccccc2[nH]1)c1cc(Cl)cc(Cl)c1
IC50 (Plasmodium falciparum [1]): 400 nM

CC(CCNC(=O)c1cc(Cl)cc(Cl)c1)Nc1nc2ccccc2[nH]1 (stereo unspecified)
IC50 (Plasmodium falciparum [1]): 1580 nM

O=C(CCNC(=O)c1cc(Cl)cc(Cl)c1)Nc1nc2ccccc2[nH]1
IC50 (Plasmodium falciparum [1]): 4180 nM
